Data reported in ChEMBL document CHEMBL1154616, “Synthesis and antitumor activity studies of some new fused 1,2,4-triazole derivatives carrying 2,4-dichloro-5-fluorophenyl moiety” (Eur J Med Chem, 2009).

Experiments:
NCI-H522 = test: Anticancer activity against human NCI-H522 cells after 48 hrs by sulforhodamine B assay; assay type: functional; conditions: NCI-H522, 48 h
Method in brief: (§1)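 Full 60-cell-line panel, compounds tested over a five-log dose range. Cells are preincubated on microtiter plates, the agent is added, and cultures run 48 h. The end point is sulphorhodamine B protein staining. GI50 is taken as the concentration giving 50% growth inhibition relative to untreated control cells.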

RXF 393 = test: Anticancer activity against human RXF393 cells after 48 hrs by sulforhodamine B assay; assay type: functional; conditions: RXF 393, 48 h; method in brief: as §1
CAKI-1 = test: Anticancer activity against human Caki1 cells after 48 hrs by sulforhodamine B assay; assay type: functional; conditions: CAKI-1, 48 h; method in brief: as §1
A498 = test: Anticancer activity against human A498 cells after 48 hrs by sulforhodamine B assay; assay type: functional; conditions: A498, 48 h; method in brief: as §1
UACC-62 = test: Anticancer activity against human UACC62 cells after 48 hrs by sulforhodamine B assay; assay type: functional; conditions: UACC-62, 48 h
Method in brief: (§2)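 Cells from the 60-line full panel are preincubated on microtiter plates, then treated across a five-log dose range for 48 h. Growth is read with the protein-binding dye sulforhodamine B. GI50 is the concentration giving 50% growth inhibition relative to untreated control cells.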

SK-MEL-28 = test: Anticancer activity against human SK-MEL-28 cells after 48 hrs by sulforhodamine B assay; assay type: functional; conditions: SK-MEL-28, 48 h; method in brief: as §1
HCT-116 = test: Anticancer activity against human HCT116 cells after 48 hrs by sulforhodamine B assay; assay type: functional; conditions: HCT-116, 48 h; method in brief: as §1
SF-268 [1] = test: Anticancer activity against human SF268 cells after 48 hrs by sulforhodamine B assay; assay type: functional; conditions: SF-268, 48 h; method in brief: as §1
IGROV-1 = test: Anticancer activity against human IGROV1 cells after 48 hrs by sulforhodamine B assay; assay type: functional; conditions: IGROV-1, 48 h; method in brief: as §1
OVCAR-4 = test: Anticancer activity against human OVCAR4 cells after 48 hrs by sulforhodamine B assay; assay type: functional; conditions: OVCAR-4, 48 h; method in brief: as §1
Malme-3M = test: Anticancer activity against human MALME-3M cells after 48 hrs by sulforhodamine B assay; assay type: functional; method in brief: as §1
EKVX = test: Anticancer activity against human EKVX cells after 48 hrs by sulforhodamine B assay; assay type: functional; method in brief: as §1
HT-29 = test: Anticancer activity against human HT-29 cells after 48 hrs by sulforhodamine B assay; assay type: functional; conditions: HT-29, 48 h; method in brief: as §1
SF-268 [2] = test: Anticancer activity against human SF268 cells assessed as cell growth at 100 uM after 48 hrs by sulforhodamine B assay relative to control; assay type: functional; conditions: SF-268, 48 h, read-out: Activity
Method in brief: (§3)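 Three-cell-line prescreen (NCI-H460 lung, MCF7 breast, SF 268 CNS), each preincubated on microtiter plates. The agent is added at a single concentration and cultures are incubated 48 h. Growth is read by sulphorhodamine B protein staining and reported as percent growth of treated versus untreated control cells; negative values indicate cell kill.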

SF-295 = test: Anticancer activity against human SF295 cells after 48 hrs by sulforhodamine B assay; assay type: functional; conditions: SF-295, 48 h; method in brief: as §1
NCI-H226 = test: Anticancer activity against human NCI-H226 cells after 48 hrs by sulforhodamine B assay; assay type: functional; conditions: NCI-H226, 48 h; method in brief: as §1
A549 = test: Anticancer activity against human A549 cells after 48 hrs by sulforhodamine B assay; assay type: functional; conditions: A549, 48 h; method in brief: as §1
SNB-19 = test: Anticancer activity against human SNB19 cells after 48 hrs by sulforhodamine B assay; assay type: functional; conditions: SNB-19, 48 h; method in brief: as §1
NCI-H322M = test: Anticancer activity against human NCI-H322M cells after 48 hrs by sulforhodamine B assay; assay type: functional; method in brief: as §1
HCC 2998 = test: Anticancer activity against human HCC2998 cells after 48 hrs by sulforhodamine B assay; assay type: functional; conditions: HCC 2998, 48 h; method in brief: as §1
U-251 = test: Anticancer activity against human U251 cells after 48 hrs by sulforhodamine B assay; assay type: functional; conditions: U-251, 48 h; method in brief: as §2
KM12 = test: Anticancer activity against human KM12 cells after 48 hrs by sulforhodamine B assay; assay type: functional; conditions: KM12, 48 h; method in brief: as §1
HOP-62 = test: Anticancer activity against human HOP62 cells after 48 hrs by sulforhodamine B assay; assay type: functional; conditions: HOP-62, 48 h; method in brief: as §1
UACC-257 = test: Anticancer activity against human UACC257 cells after 48 hrs by sulforhodamine B assay; assay type: functional; conditions: UACC-257, 48 h; method in brief: as §2
COLO 205 = test: Anticancer activity against human COLO205 cells after 48 hrs by sulforhodamine B assay; assay type: functional; conditions: COLO 205, 48 h; method in brief: as §1
MDA-MB-435 = test: Anticancer activity against human MDA-MB-435 cells after 48 hrs by sulforhodamine B assay; assay type: functional; conditions: MDA-MB-435, 48 h; method in brief: as §1
NCI-H460 [3] = test: Anticancer activity against human NCI-H460 cells after 48 hrs by sulforhodamine B assay; assay type: functional; conditions: NCI-H460, 48 h; method in brief: as §1
TK-10 = test: Anticancer activity against human TK10 cells after 48 hrs by sulforhodamine B assay; assay type: functional; conditions: TK-10, 48 h; method in brief: as §2
SN12C = test: Anticancer activity against human SN12C cells after 48 hrs by sulforhodamine B assay; assay type: functional; method in brief: as §1
UO-31 = test: Anticancer activity against human UO31 cells after 48 hrs by sulforhodamine B assay; assay type: functional; conditions: UO-31, 48 h; method in brief: as §2
OVCAR-3 = test: Anticancer activity against human OVCAR-3 cells after 48 hrs by sulforhodamine B assay; assay type: functional; conditions: OVCAR-3, 48 h; method in brief: as §1
DU-145 = test: Anticancer activity against human DU145 cells after 48 hrs by sulforhodamine B assay; assay type: functional; conditions: DU-145, 48 h; method in brief: as §1
K562 = test: Anticancer activity against human K562 cells after 48 hrs by sulforhodamine B assay; assay type: functional; conditions: K562, 48 h; method in brief: as §1
SK-OV-3 = test: Anticancer activity against human SKOV3 cells after 48 hrs by sulforhodamine B assay; assay type: functional; conditions: SK-OV-3, 48 h; method in brief: as §1
MDA-MB-231 = test: Anticancer activity against human MDA-MB-231 cells after 48 hrs by sulforhodamine B assay; assay type: functional; conditions: MDA-MB-231, 48 h; method in brief: as §1
MCF7 [4] = test: Anticancer activity against human MCF7 cells assessed as cell growth at 100 uM after 48 hrs by sulforhodamine B assay relative to control; assay type: functional; conditions: MCF7, 48 h, read-out: Activity; method in brief: as §3
LOX IMVI = test: Anticancer activity against human LOXIMVI cells after 48 hrs by sulforhodamine B assay; assay type: functional; method in brief: as §1
786-0 = test: Anticancer activity against human 786-0 cells after 48 hrs by sulforhodamine B assay; assay type: functional; conditions: 786-0, 48 h; method in brief: as §1
NCI-H460 [5] = test: Anticancer activity against human NCI-H460 cells assessed as cell growth at 100 uM after 48 hrs by sulforhodamine B assay relative to control; assay type: functional; conditions: NCI-H460, 48 h, read-out: Activity; method in brief: as §3
OVCAR-5 = test: Anticancer activity against human OVCAR5 cells after 48 hrs by sulforhodamine B assay; assay type: functional; conditions: OVCAR-5, 48 h; method in brief: as §1
[6] = Acute toxicity in orally dosed Swiss albino mouse after 24 hrs; assay type: organism-based; conditions: in vivo, po
Method in brief: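 Male Swiss albino mice (Mus musculus); median lethal dose (LD50) determined after oral dosing, read at 24 h.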

PC-3 = test: Anticancer activity against human PC3 cells after 48 hrs by sulforhodamine B assay; assay type: functional; conditions: PC-3, 48 h; method in brief: as §1
M14 = test: Anticancer activity against human M14 cells after 48 hrs by sulforhodamine B assay; assay type: functional; conditions: M14, 48 h; method in brief: as §1
SW-620 = test: Anticancer activity against human SW620 cells after 48 hrs by sulforhodamine B assay; assay type: functional; conditions: SW-620, 48 h; method in brief: as §2
BT-549 = test: Anticancer activity against human BT549 cells after 48 hrs by sulforhodamine B assay; assay type: functional; conditions: BT-549, 48 h; method in brief: as §1
SNB-75 = test: Anticancer activity against human SNB75 cells after 48 hrs by sulforhodamine B assay; assay type: functional; conditions: SNB-75, 48 h; method in brief: as §2
HCT-15 = test: Anticancer activity against human HCT15 cells after 48 hrs by sulforhodamine B assay; assay type: functional; conditions: HCT-15, 48 h; method in brief: as §1
HOP-92 = test: Anticancer activity against human HOP92 cells after 48 hrs by sulforhodamine B assay; assay type: functional; conditions: HOP-92, 48 h; method in brief: as §1
MOLT-4 = test: Anticancer activity against human MOLT4 cells after 48 hrs by sulforhodamine B assay; assay type: functional; conditions: MOLT-4, 48 h; method in brief: as §1
NCI/ADR-RES = test: Anticancer activity against human NCI/ADR-RES cells after 48 hrs by sulforhodamine B assay; assay type: functional; method in brief: as §1
T47D = test: Anticancer activity against human T47D cells after 48 hrs by sulforhodamine B assay; assay type: functional; method in brief: as §2
ACHN = test: Anticancer activity against human ACHN cells after 48 hrs by sulforhodamine B assay; assay type: functional; method in brief: as §1
OVCAR-8 = test: Anticancer activity against human OVCAR8 cells after 48 hrs by sulforhodamine B assay; assay type: functional; conditions: OVCAR-8, 48 h; method in brief: as §1
MCF7 [7] = test: Anticancer activity against human MCF7 cells after 48 hrs by sulforhodamine B assay; assay type: functional; conditions: MCF7, 48 h; method in brief: as §1
NCI-H23 = test: Anticancer activity against human NCI-H23 cells after 48 hrs by sulforhodamine B assay; assay type: functional; conditions: NCI-H23, 48 h; method in brief: as §1

**Q.** Which results are given for `Fc1cc(-c2nnc3n2N=C(c2ccc(Cl)cc2)CS3)c(Cl)cc1Cl`?
**A.** GI50 (NCI-H522): 1.8 µM; GI50 (RXF 393): 11.4 µM; GI50 (CAKI-1): 4.21 µM; GI50 (A498): 21 µM; GI50 (UACC-62): 3.63 µM; GI50 (SK-MEL-28): 6.41 µM; GI50 (HCT-116): 2.36 µM; GI50 (SF-268 [1]): 13.2 µM; GI50 (IGROV-1): 3.39 µM; GI50 (OVCAR-4): 5.35 µM; GI50 (Malme-3M): 2.37 µM; GI50 (EKVX): 27.4 µM; GI50 (HT-29): 4.6 µM; growth at 100 µM (SF-268 [2]): 3%; GI50 (SF-295): 15.7 µM; GI50 (NCI-H226): 18.1 µM; GI50 (A549): 18.3 µM; GI50 (SNB-19): 19.5 µM; GI50 (NCI-H322M): 16.2 µM; GI50 (HCC 2998): 13.6 µM; GI50 (U-251): 10.6 µM; GI50 (KM12): 8.08 µM; GI50 (HOP-62): 20.1 µM; GI50 (UACC-257): 15.7 µM; GI50 (COLO 205): 7.09 µM; GI50 (MDA-MB-435): 4.55 µM; GI50 (NCI-H460 [3]): 19.1 µM; GI50 (TK-10): 3.11 µM; GI50 (SN12C): 3.6 µM; GI50 (UO-31): 1.89 µM; GI50 (OVCAR-3): 15.1 µM; GI50 (DU-145): 3.41 µM; GI50 (K562): 1.69 µM; GI50 (SK-OV-3): 25.4 µM; GI50 (MDA-MB-231): 10.8 µM; growth at 100 µM (MCF7 [4]): 3%; GI50 (LOX IMVI): 1.69 µM; GI50 (786-0): 2.08 µM; growth at 100 µM (NCI-H460 [5]): 3%; GI50 (OVCAR-5): 10.6 µM; LD50 at 24 h [6]: 227 mg/kg; GI50 (PC-3): 18.7 µM; GI50 (M14): 4.87 µM; GI50 (SW-620): 1.91 µM; GI50 (BT-549): 3.27 µM; GI50 (SNB-75): 3.37 µM; GI50 (HCT-15): 1.86 µM; GI50 (HOP-92): 16.4 µM; GI50 (MOLT-4): 1.06 µM; GI50 (NCI/ADR-RES): 3.12 µM; GI50 (T47D): 3.9 µM; GI50 (ACHN): 4.82 µM; GI50 (OVCAR-8): 14.8 µM; GI50 (MCF7 [7]): 6.24 µM; GI50 (NCI-H23): 13.8 µM
